Publication PMC7009771 (EFSA Journal, 2018)
≈ marks a conversion by molar mass, not a printed value. Entries after “also recorded” stand apart in the source; their conditions may differ. Where two headings read alike, the source gives them in different places.

Columns and labels:
[1] = system: bone marrow of CD-1 mice; conditions: ref WIL Research (2013a), cited from earlier work
[2] = carcinogenic potential; ref EC SCCS, 2012, EFSA ANS Panel, 2017; cited from earlier work
[3] = system: CD [Crl:CD(SD)] rats; test: 90-day oral toxicity study in rats; type: in vivo
Method in brief: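 Candidate substance given by oral gavage to CD rats of both sexes for 13 weeks at up to 100 mg/kg bw per day, with doses chosen from a 28-day dietary range-finder. Margin of safety derived from the 90-day NOAEL against APET exposure estimates: chronic 3.8 (adult) or 9.5 (child) µg/kg bw per day, and acute 0.076 mg/kg bw for a 3-year-old child.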

[4] = ref Senomyx, 2015, cited from earlier work
[5] = heated for 24 h at 110°C; ref Senomyx, 2015; cited from earlier work
[6] = 24 h at 100°C, ref Senomyx, 2015, cited from earlier work
[7] = system: human peripheral blood lymphocytes (HPBL); conditions: ref Nucro-Technics (2013b), cited from earlier work; for relative cell growth (RCG) (test vs. solvent control) / relative mitotic index (RMI) (test vs. solvent control): 3-h exposure without S9-mix
[8] = system: CD [Crl:CD(SD)] rats; conditions: 28 days, gavage, rats males and females; ref Charles River (2013); cited from earlier work
[9] = system: CD [Crl:CD(SD)] rats; conditions: 90 days, gavage, rats males and females; ref Charles River (2014); cited from earlier work
[10] = in vitro; ref CiToxLab, 2014; cited from earlier work
[11] = system: Keratinocyte ARE-Reporter Cell Line KeratinoSens; conditions: in vitro; ref IIVS, 2013; cited from earlier work
[12] = system: humans; conditions: 112 subjects completed, ref Harrison Research Laboratories, 2014a,b; cited from earlier work
[13] = system: 67 receptor binding assays for G-protein coupled receptors (GPCRs), ion channels, nuclear receptors and transporters; conditions: significant = ≥ 50% inhibition or stimulation; 67 assays; ref Ricerca, 2012; cited from earlier work
[14] = system: hERG ion channel; conditions: 10 μM; ref AVIVA, 2012; cited from earlier work
[15] = system: CYP2C19; conditions: 10 μM (~ […]), pooled human liver microsomes; ref Absorption Systems, 2013a; cited from earlier work
[16] = system: CYP2C19; conditions: human liver microsomes; ref Absorption Systems, 2013b; cited from earlier work
[17] = system: Balb/c 3T3 cells; conditions: based on 3T3 NRU test; ref CeeTox, 2013; cited from earlier work
[18] = Nitrosation rate constant; conditions: pH 3.4; estimated from kDMA by correction for the pKa difference
[19] = system: bone marrow of Hsd:ICR (CD-1) mice; conditions: cited from earlier work; for maximum tolerated dose (MTD): range-finder, oral gavage, ref BioReliance, 2014
[20] = system: S. Typhimurium strains TA98, TA100, TA1535 and TA1537 and E. coli strain WP2 uvrA; conditions: up to 5,000 μg/plate, ref BioReliance (2013a), cited from earlier work; for Bacterial reverse mutation result: plate incorporation, with and without metabolic activation
[21] = system: human peripheral blood lymphocytes (HPBL); conditions: ref BioReliance (2013b), cited from earlier work; for Chromosome aberration result (structural aberrations): 4 + 16 h in the absence of S9-mix
[22] = 3-h exposure with S9-mix, 1.3 μg/mL
[23] = 3-h exposure with S9-mix, 2.5 μg/mL
[24] = 3-h exposure with S9-mix, 5.0 μg/mL
[25] = 20-h exposure without S9, 23 μg/mL
[26] = 20-h exposure without S9, 39 μg/mL
[27] = 20-h exposure without S9, 65 μg/mL
[28] = 20-h exposure without S9, 110 μg/mL

## O=P1(N(CCCl)CCCl)NCCCO1 (stereo not shown) [CP, Cyclophosphamide monohydrate, reference compound]
[1]; positive control, 60 mg/kg bw per day
  frequency of MNPCEs, positive control: statistically significant increase

## CN(C)N=O [DMNA, dimethylnitrosamine]
[2]
  BMDL10: 27 μg/kg bw per day

## Cc1ccc(OCC(=O)N(Cc2cccs2)c2ccn[nH]2)cc1 [FL‐no: 16.133, 2‐(4‐methylphenoxy)‐N‐(1H‐pyrazol‐3‐yl)‐N‐(thiophen‐2‐ylmethyl)acetamide]
[3]; Adult, 90-day NOAEL 100 mg/kg bw per day vs chronic APET 3.8 μg/kg bw per day
  Margin of safety: 26,300
[3]; Child, 90-day NOAEL 100 mg/kg bw per day vs chronic APET 9.5 μg/kg bw per day
  Margin of safety: 10,500
[3]; children, 90-day NOAEL vs maximum acute dietary exposure about 0.08 mg/kg bw
  MoE, acute exposure: more than 1,000
[4]; 95% ethanol
  Solubility in ethanol: > 308 mM
[4]; pH = 7
  Solubility in water: 0.12 mM (≈ 0.0393 mg/mL)
[4]
  Solubility in triacetine: 40.47 mM (≈ 13.3 mg/mL)
[5]
  Dry powder stability: stable
[6]; aqueous citric buffer pH 2.8
  percentage remaining: 90.1%
[6]; aqueous citric buffer pH 4.0
  percentage remaining: 97.2%
[6]; phosphoric acid buffer pH 7.1
  percentage remaining: 83.5%
[7]; [22]
  relative cell growth (RCG): 109%
  relative mitotic index (RMI): 61%
[7]; [23]
  relative cell growth (RCG): 100%
  relative mitotic index (RMI): 55%
[7]; [24]
  relative cell growth (RCG): 121%
  relative mitotic index (RMI): 45%
[7]; 3-h exposure with S9-mix, 10 μg/mL
  relative cell growth (RCG): 130%
[7]; 3-h exposure with S9-mix, 20 μg/mL
  relative cell growth (RCG): 97%
[7]; 3-h exposure with S9-mix, 40 μg/mL
  relative cell growth (RCG): 84%
[7]; 3-h exposure with S9-mix, 80 μg/mL
  relative cell growth (RCG): 60%
[7]; 3-h exposure with S9-mix, 160 μg/mL
  relative cell growth (RCG): 11%
[7]; 35 μg/mL
  relative cell growth (RCG) (test vs. solvent control): 108%
  relative mitotic index (RMI) (test vs. solvent control): 102%
[7]; 58 μg/mL
  relative cell growth (RCG) (test vs. solvent control): 93%
  relative mitotic index (RMI) (test vs. solvent control): 88%
[7]; 97 μg/mL
  relative cell growth (RCG) (test vs. solvent control): 98%
  relative mitotic index (RMI) (test vs. solvent control): 110%
[7]; 160 μg/mL
  relative cell growth (RCG) (test vs. solvent control): 60%
  relative mitotic index (RMI) (test vs. solvent control): 48%
[7]; 270 μg/mL
  relative cell growth (RCG) (test vs. solvent control): 18%
[7]; [25]
  relative cell growth (RCG): 100%
  relative mitotic index (RMI): 106%
[7]; [26]
  relative cell growth (RCG): 97%
  relative mitotic index (RMI): 82%
[7]; [27]
  relative cell growth (RCG): 60%
  relative mitotic index (RMI): 57%
[7]; [28]
  relative cell growth (RCG): 56%
  relative mitotic index (RMI): 0%
[7]; 20-h exposure without S9, 180 μg/mL
  relative cell growth (RCG): 19%
[1]; CD-1 mice, 1,000-2,000 mg/kg bw per day
  ratio PCEs/TE (bone marrow toxicity) vs vehicle control: No decrease
[1]; CD-1 mice, gavage, 1,000, 1,500 and 2,000 mg/kg bw per day, three consecutive days
  Micronucleus assay result (incidence of MNPCEs): No statistically significant increases; also recorded: Negative
[1]; CD-1 mice, gavage, up to 2,000 mg/kg bw per day
  clinical signs of toxicity: No clinical signs of toxicity
[8]
  Result: NOEL: NOEL: ≥ 100 mg/kg bw per day
[9]
  Result: NOEL: NOEL: ≥ 100 mg/kg bw per day
[10]
  skin sensitisation potential, DPRA: may exhibit a skin sensitisation potential
[11]
  skin sensitisation potential, KeratinoSens Assay: may exhibit a skin sensitisation potential
[12]
  skin sensitisation, HRIPT result: negative result
[13]
  responses in lead profiling receptor screen: No significant responses
[14]
  inhibition of hERG ion channel current: < 10%
[15]
  CYP2C19 inhibition: significant inhibition
[16]
  time-dependent inhibition of CYP2C19: No evidence of time‐dependent CYP inhibition
[17]
  phototoxic potential (Panel conclusion): does not anticipate that [FL‐no: 16.133] has a phototoxic potential

## c1csc(CNc2cc[nH]n2)c1 [M179, N‐(thiophen‐2‐ylmethyl)‐1H‐pyrazol‐3‐amine]
[18]
  rate constant of nitrosation (kM179), estimated: 0.0017 × 10^−4 M^−2s^−1

## COS(C)(=O)=O [MMS, methyl methanesulfonate, reference compound]
[19]; positive control, 40 mg/kg bw per day on days 2 and 3, ref BioReliance (2014)
  frequency of MNPCEs, positive control: statistically significant increases

## Cl.c1csc(CNc2cc[nH]n2)c1 [S1140, N‐(Thiophen‐2‐ylmethyl)‐1H‐pyrazol‐3‐amine, hydrochloride salt]
[20]
  Bacterial reverse mutation result: did not show mutagenicity
[20]; hydrochloride salt (M179)
  Bacterial reverse mutation result: Negative ^a
[20]; two studies
  precipitate / background lawn toxicity: Neither precipitate nor background lawn toxicity was observed in the two studies performed
[21]; hydrochloride salt (M179)
  Chromosome aberration result (structural aberrations): Positive ^e
[21]
  Chromosome aberration result (structural aberrations): induced chromosomal aberrations
[21]; 4 + 16 h treatment in the presence of S9-mix, 100-1,840 μg/mL
  structural chromosomal aberrations: No statistically significant or concentration‐related increases in structural chromosomal aberrations
[21]; any of the treatment conditions
  polyploidy: No statistically significant or concentration‐related increases in polyploidy

## O=S(=O)(O)O.c1csc(CNc2cc[nH]n2)c1.c1csc(CNc2cc[nH]n2)c1 [S2312, hemisulfate salt of N‐(thiophen‐2‐ylmethyl)‐1H‐pyrazol‐3‐amine]
[19]; mice, 125-1,000 mg/kg bw per day, gavage, ref BioReliance (2014)
  clinical signs observed: piloerection (at all dose levels), lethargy (at 500 and 1,000 mg/kg bw per day), prostration, irregular breathing and crusty eyes (at 1,000 mg/kg bw per day in female mice)
[19]; mice, any dose level up to 1,000 mg/kg bw per day, ref BioReliance (2014)
  mortality: No mortality
[19]; female mice
  maximum tolerated dose (MTD): 1,000 mg/kg bw per day
[19]; male mice
  maximum tolerated dose (MTD): 500 mg/kg bw per day
